Converted amounts (≈) assume the structure as drawn. The source made the active and inactive calls. The rule behind the calls is not given here.
Legend:
[1] = tested on: Bartonella vinsonii; assay: Antibacterial activity against Bartonella vinsonii ATCC VR152 at 20 ug per disc after 7 days by Kirby-Bauer disc diffusion assay; assay type: functional; conditions: ATCC VR152, 168 h, read-out: DIZ
Procedure, shortened: (§1)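 Each paper disk was loaded with 20 µl of a 1 mg/ml solution, dried for 20 min and stored desiccated at 4 °C. Growth from 4-day plates was suspended in heart infusion broth to McFarland 2.0 and swabbed onto chocolate agar (heart infusion agar base with 5% bovine hemoglobin). Plates were incubated 1 week at 37 °C in 5% CO2. Zone diameter was read to the nearest mm, in triplicate and averaged.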

[2] = tested on: Staphylococcus aureus; assay: Antibacterial activity against methicillin-susceptible Staphylococcus aureus SH1000 at MIC by serial dilution method; assay type: functional
Procedure, shortened: (§2)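 Tryptic soy agar contained compound at 1x, 1.5x, 2.0x or 2.5x the measured MSSA MIC. Cells from 1 ml of an overnight MSSA broth culture were pelleted, resuspended in 100 µl TSB and spread with glass beads. Inoculum cfu was counted by serial dilution onto drug-free agar. Total colonies from at least 3 replicates are reported; frequency is colonies divided by total inoculum.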

[3] = tested on: Bartonella quintana; assay: Antibacterial activity against Bartonella quintana ATCC VR358 at 20 ug per disc after 7 days by Kirby-Bauer disc diffusion assay; assay type: functional; conditions: ATCC VR358, 168 h, read-out: DIZ; procedure, shortened: as §1
[4] = tested on: Staphylococcus aureus; assay: Antibacterial activity against methicillin-resistant Staphylococcus aureus ATCC 43300; assay type: functional
Procedure, shortened: (§3)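 MIC against S. aureus strains was run by an earlier published procedure, tested in triplicate. Values were averaged and expressed as µg/ml of compound.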

[5] = tested on: Staphylococcus aureus; assay: Antibacterial activity against methicillin-resistant Staphylococcus aureus isolate CBD 635 at 50 ug per disc by Kirby-Bauer disc diffusion assay; assay type: functional; conditions: read-out: DIZ
Procedure, shortened: (§4)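 Kirby-Bauer disk diffusion with 50 µg compound per 6 mm paper disk. Organisms were grown and plated by an earlier method. The zone-of-inhibition diameter was recorded to the nearest mm and averaged over three independent experiments. No zone was reported as 6 mm, the disk diameter.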

[6] = tested on: Bacillus anthracis; assay: Antibacterial activity against Bacillus anthracis sterne at 50 ug per disc by Kirby-Bauer disc diffusion assay; assay type: functional; conditions: read-out: DIZ; procedure, shortened: as §4
[7] = tested on: Staphylococcus aureus; assay: Antibacterial activity against methicillin-susceptible Staphylococcus aureus SH1000 at 2 fold MIC by serial dilution method; assay type: functional; procedure, shortened: as §2
[8] = tested on: Escherichia coli; assay: Antibacterial activity against Escherichia coli DH5alpha at 50 ug per disc by Kirby-Bauer disc diffusion assay; assay type: functional; conditions: DH5[alpha], read-out: DIZ
Procedure, shortened: (§5)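 Disks carried 50 µg of compound. Zone diameter was measured to the nearest mm and averaged over three independent experiments. A value of 6 mm, the disk diameter, was recorded where no inhibition was seen.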

[9] = Antibacterial activity against Bartonella henselae ATCC 49882 after 7 days by agar dilution method; assay type: functional, Bartonella henselae str. Houston-1; conditions: ATCC 49882, 168 h
Procedure, shortened: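 Agar dilution on chocolate agar containing compound at 10.0, 1.0 and 0.1 µg/ml, with 2-fold steps at and below 1.0 µg/ml for compounds active there. Controls were DMSO-only and drug-free plates. 25 µl of a McFarland 2.0 suspension in heart infusion broth was spotted and incubated 7 days at 37 °C in 5% CO2. Growth was scored +/− on duplicate plates; triplicate results were averaged.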

[10] = tested on: Staphylococcus aureus; assay: Antibacterial activity against methicillin-susceptible Staphylococcus aureus SH1000; assay type: functional
Procedure, shortened: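 MIC in µg/ml, tested in triplicate and averaged, with ciprofloxacin as positive control.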

[11] = tested on: Staphylococcus aureus; assay: Antibacterial activity against methicillin-susceptible Staphylococcus aureus SH1000 at 2.5 fold MIC by serial dilution method; assay type: functional; procedure, shortened: as §2
[12] = tested on: Staphylococcus aureus; assay: Antibacterial activity against methicillin-resistant Staphylococcus aureus isolate CBD 635; assay type: functional; procedure, shortened: as §3
[13] = tested on: Bartonella elizabethae; assay: Antibacterial activity against Bartonella elizabethae F9251 at 20 ug per disc after 7 days by Kirby-Bauer disc diffusion assay; assay type: functional; conditions: F9251, 168 h, read-out: DIZ; procedure, shortened: as §1
[14] = Antibacterial activity against Bartonella henselae ATCC 49882 at 20 ug per disc after 7 days by Kirby-Bauer disc diffusion assay; assay type: functional, Bartonella henselae str. Houston-1; conditions: ATCC 49882, 168 h, read-out: DIZ; procedure, shortened: as §1
[15] = tested on: Staphylococcus aureus; assay: Antibacterial activity against methicillin-susceptible Staphylococcus aureus SH1000 at 1.5 fold MIC by serial dilution method; assay type: functional; procedure, shortened: as §2
[16] = tested on: Enterococcus faecalis; assay: Antibacterial activity against Enterococcus faecalis DS16 at 50 ug per disc by Kirby-Bauer disc diffusion assay; assay type: functional; conditions: read-out: DIZ; procedure, shortened: as §5
[17] = Antibacterial activity against Bartonella henselae Houston-1 infected in human HMEC1 cells assessed as intracellular bacterial load at 1 ug/mL incubated for 96 hrs followed by compound washout measured after 7 days relative to control; assay type: functional, Bartonella henselae str. Houston-1
Procedure, shortened: (§6)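 HMEC-1 cells grown in MCDB131 with 10% FBS, EGF and hydrocortisone were infected with B. henselae Houston-1 at MOI 100 for 4 h. Extracellular bacteria were killed with gentamicin (200 µg/ml, 1 h), then compound was added at 0.1 or 1.0 µg/ml for 96 h. After washing, cells were lysed with 0.1% saponin and lysates plated on chocolate agar for 7 days. CFU are given as a percentage of the media-only control.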

[18] = Antibacterial activity against Bartonella henselae Houston-1 infected in human HMEC1 cells assessed as intracellular bacterial load at 0.1 ug/mL incubated for 96 hrs followed by compound washout measured after 7 days relative to control; assay type: functional, Bartonella henselae str. Houston-1; procedure, shortened: as §6
[19] = tested on: Escherichia coli; assay: Inhibition of Escherichia coli DNA gyrase-mediated formation of supercoiled form of pUC19 at 1 to 100 ug/mL by gel electrophoresis
Procedure, shortened: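 Relaxed circular pUC19 was incubated with purified E. coli DNA gyrase and compound for 1 h at 37 °C. Relaxed and supercoiled DNA were resolved and quantified by gel electrophoresis.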

SMILES	zone of inhibition at 20 µg/disc [1] [mm]	Activity [2]	zone of inhibition at 20 µg/disc [3] [mm]	MIC [4] [µg/mL]	zone of inhibition at 50 µg/disc [5] [mm]	zone of inhibition at 50 µg/disc [6] [mm]	CFU/ml [7]	zone of inhibition at 50 µg/disc [8] [mm]	MIC [9] [µg/mL]	MIC [10] [µg/mL]	CFU/ml [11]	MIC [12] [µg/mL]	zone of inhibition at 20 µg/disc [13] [mm]	zone of inhibition at 20 µg/disc [14] [mm]	CFU/ml [15]	zone of inhibition at 50 µg/disc [16] [mm]	Activity [17]	Activity [18] [%]	also measured
CCCC(C)C(=O)N1CCN(c2cc3c(cc2F)c(=O)c(C(=O)O)cn3C2CC2)CC1 (configuration not stated)	30	inactive	24	1 (≈ 2.33 µM)	33	67	4	33	0.8 (≈ 1.86 µM)	10 (≈ 23.3 µM)	0	> 100	32	37	7	33	–	–	–
CC(C)CC(=O)N1CCN(c2cc3c(cc2F)c(=O)c(C(=O)O)cn3C2CC2)CC1	40	–	36	> 100	28	70	–	36	0.2 (≈ 0.481 µM)	> 100	–	> 100	37	62	–	32	<=10%	32	–
CC(=O)N1CCN(c2cc3c(cc2F)c(=O)c(C(=O)O)cn3C2CC2)CC1	–	–	6	10 (≈ 26.8 µM)	24	89	101	60	–	10 (≈ 26.8 µM)	0	> 100	58	52	41	48	<=10%	54	CFU/ml [2]: 90; gyrase inhibition (active/inactive) [19]: Active
CCCCCCCCCC(=O)N1CCN(c2cc3c(cc2F)c(=O)c(C(=O)O)cn3C2CC2)CC1	9	inactive	11	10 (≈ 20.6 µM)	34	6	–	6	5 (≈ 10.3 µM)	10 (≈ 20.6 µM)	–	> 100	9	10	–	6	–	–	Activity [7]: inactive; Activity [11]: inactive; Activity [15]: inactive
CCC(C)(C)C(=O)N1CCN(c2cc3c(cc2F)c(=O)c(C(=O)O)cn3C2CC2)CC1	33	–	27	1 (≈ 2.33 µM)	31	57	–	38	0.5 (≈ 1.16 µM)	5 (≈ 11.6 µM)	–	> 100	32	41	–	45	<=10%	54	–

— ChEMBL document CHEMBL2150951, “Studies on the antimicrobial properties of N-acylated ciprofloxacins” (2012)
